Measured values as given in ChEMBL document CHEMBL1125107, “Cephalosporin 3'-quinolone esters with a dual mode of action” (J Med Chem, 1990).
Values after ≈ are worked out from the molar mass of the structure shown.

Key:
[1] = test system: Citrobacter freundii; assay: In vitro antibacterial activity was determined against Citrobacter freundii BS-16; type: functional
Outline: (§1)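 MIC by serial 2-fold dilution in Mueller-Hinton broth; results given as minimum inhibitory concentrations (nmol/mL).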

[2] = test system: Enterobacter cloacae; assay: In vitro antibacterial activity was determined against Enterobacter cloacae P99 (Class Ia beta-lactamase overproducer); type: functional; outline: as §1
[3] = test system: Escherichia coli; assay: In vitro antibacterial activity was determined against Escherichia coli TEM-1 (TEM-1 (class IIIa) beta-lactamase producer); type: functional; outline: as §1
[4] = test system: Proteus mirabilis; assay: In vitro antibacterial activity was determined against Proteus mirabilis 90; type: functional; outline: as §1
[5] = test system: Proteus vulgaris; assay: In vitro antibacterial activity was determined against Proteus vulgaris 1028BC (Class Ic beta-lactamase overproducer; type: functional; outline: as §1
[6] = test system: Serratia marcescens; assay: In vitro antibacterial activity was determined against Serratia marcescens 1071; type: functional
Outline: (§2)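 Broth MIC determination: serial 2-fold dilutions in Mueller-Hinton broth by standard methodology; the lowest concentration inhibiting growth is reported as the MIC, in nmol/mL.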

[7] = test system: Staphylococcus aureus; assay: In vitro antibacterial activity was determined against Staphylococcus aureus 1059B (inducible, high level beta-lactamase producer); type: functional
Outline: (§3)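 Serial 2-fold broth dilution in Mueller-Hinton broth, run by standard methodology; read-out is the minimum inhibitory concentration (MIC).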

[8] = test system: Staphylococcus aureus; assay: In vitro antibacterial activity was determined against Staphylococcus aureus ATCC 29213 (inducible, low level beta-lactamase producer); type: functional; outline: as §3
[9] = test system: Streptococcus pneumoniae; assay: In vitro antibacterial activity was determined against Streptococcus pneumoniae 6301; type: functional; outline: as §2
[10] = test system: Streptococcus pyogenes; assay: In vitro antibacterial activity was determined against Streptococcus pyogenes 4; type: functional; outline: as §2
[11] = test system: Pseudomonas aeruginosa; assay: In vitro antibacterial activity was determined against Pseudomonas aeruginosa 18S/H (Class Id beta-lactamase overproducer); type: functional; outline: as §2
[12] = test system: Enterococcus faecalis; assay: In vitro antibacterial activity was determined against Enterococcus faecalis ATCC 29212; type: functional; outline: as §1
[13] = test system: Staphylococcus aureus; assay: In vitro antibacterial activity was determined against Staphylococcus aureus 95 (Methicillin-resistant, high-level beta-lactamase producer); type: functional; outline: as §3
[14] = Half life period in rat after (i.v.) administration of a dose of 20 mg/kg; type: ADME, organism-based; parameters: dose 20 mg/kg, route intravenous; conditions: in vivo, iv
Outline: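 Rats given 20 mg/kg iv; plasma half-life determined.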

[15] = Evaluated for its stability in human plasma pH 6.5 at 37 degrees Celsius as determined by HPLC analysis; type: ADME
[16] = test system: Escherichia coli; assay: In vitro antibacterial activity was determined against Escherichia coli UB 1005; type: functional; outline: as §1
[17] = Toxicity was determined; type: organism-based; conditions: mouse, in vivo
Outline: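 Acute toxicity in mice after intravenous dosing, expressed as LD50 (mg/kg iv).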

[18] = test system: Proteus vulgaris; assay: In vitro antibacterial activity was determined against Proteus vulgaris 1028 BC (Class Ic beta-lactamase overproducer); type: functional; outline: as §1
[19] = test system: Staphylococcus aureus; assay: In vitro antibacterial activity was determined against Staphylococcus aureus 1059B ( inducible, high level beta-lactamase producer); type: functional; outline: as §2
[20] = test system: Staphylococcus aureus; assay: In vitro antibacterial activity was determined against Staphylococcus aureus ATCC 29213 ( inducible, low level beta-lactamase producer); type: functional; outline: as §2
[21] = test system: Pseudomonas aeruginosa; assay: In vitro antibacterial activity was determined against Pseudomonas aeruginosa ATCC 27853; type: functional; outline: as §2
[22] = test system: Pseudomonas aeruginosa; assay: In vitro antibacterial activity was determined against Pseudomonas aeruginosa 18S/H ( Class Id beta-lactamase overproducer); type: functional; outline: as §2
[23] = Evaluated for its stability in Mueller-Hinton broth at 37 degrees Celsius as determined by HPLC analysis; conditions: pH 6.5
[24] = test system: Escherichia coli; assay: Evaluated for the minimum inhibitory concentration against Escherichia coli UB 1005; type: functional; outline: as §1
[25] = test system: Pseudomonas aeruginosa; assay: Minimum inhibitory concentration against Pseudomonas aeruginosa ATCC 27853; type: functional; outline: as §2
[26] = test system: Proteus vulgaris; assay: Minimum inhibitory concentration against Proteus vulgaris 1028 BC (Class Ic beta-lactamase overproducer); type: functional; outline: as §2
[27] = test system: Pseudomonas aeruginosa; assay: Evaluated for the minimum inhibitory concentration against Pseudomonas aeruginosa 18S/H (Class Id beta-lactamase overproducer); type: functional; outline: as §1
[28] = test system: Streptococcus pneumoniae; assay: Minimum inhibitory concentration against Streptococcus pneumoniae 6301; type: functional; outline: as §2
[29] = test system: Streptococcus pyogenes; assay: Minimum inhibitory concentration against Streptococcus pyogenes 4; type: functional; outline: as §2
[30] = test system: Staphylococcus aureus; assay: Minimum inhibitory concentration against Staphylococcus aureus 95 (Methicillin-resistant, high-level beta-lactamase producer); type: functional; outline: as §3
[31] = test system: Proteus mirabilis; assay: Evaluated for the minimum inhibitory concentration against Proteus mirabilis 90

Compound CCn1cc(C(=O)O)c(=O)c2cc(F)c(N3CCSCC3)cc21 has an MIC [1] of 16 µg/mL (≈ 47.6 µM), an MIC [2] of 0.125 µg/mL (≈ 0.372 µM) and an MIC [3] of 0.5 µg/mL (≈ 1.49 µM). The MIC [4] was 16 µg/mL (≈ 47.6 µM), the MIC [5] was 0.5 µg/mL (≈ 1.49 µM) and the MIC [6] was 0.25 µg/mL (≈ 0.743 µM). For the same compound, the MIC [7] was 0.125 µg/mL (≈ 0.372 µM), the MIC [8] was 0.063 µg/mL (≈ 0.187 µM) and the MIC [9] was 16 µg/mL (≈ 47.6 µM). It also gave an MIC [10] of 8 µg/mL (≈ 23.8 µM), an MIC [11] of 1 µg/mL (≈ 2.97 µM) and an MIC [12] of 1 µg/mL (≈ 2.97 µM). For the same compound, the MIC [13] was 0.063 µg/mL (≈ 0.187 µM).

CCn1cc(C(=O)OCC2=C(C(=O)O)N3C(=O)[C@@H](NC(=O)COc4ccccc4)C3SC2)c(=O)c2cc3c(cc21)OCO3 (stereo partly drawn) gave a half-life [14] of 13 min, a half-life [15] of 360 min and an MIC [1] of 2 µg/mL (≈ 3.29 µM). For the same compound, the MIC [16] was 32 µg/mL (≈ 52.7 µM), the MIC [2] was 0.5 µg/mL (≈ 0.823 µM) and the MIC [3] was 1 µg/mL (≈ 1.65 µM). The LD50 [17] was greater than 500 mg/kg, the MIC [4] was 4 µg/mL (≈ 6.58 µM) and the MIC [18] was 0.25 µg/mL (≈ 0.411 µM). The MIC [6] was 1 µg/mL (≈ 1.65 µM), the MIC [19] was 0.5 µg/mL (≈ 0.823 µM) and the MIC [20] was 0.25 µg/mL (≈ 0.411 µM). For the same compound, the MIC [21] was greater than 256 µg/mL, the MIC [12] was 64 µg/mL (≈ 105 µM) and the MIC [22] was 16 µg/mL (≈ 26.3 µM). For the same compound, the MIC [13] was 4 µg/mL (≈ 6.58 µM) and the half-life [23] was 672 min.

For CN1CCN(c2c(F)cc3c(=O)c(C(=O)OCC4=C(C(=O)O)N5C(=O)[C@@H](NC=O)C5SC4)cn(CCF)c3c2F)CC1 (stereo partly drawn), the MIC [24] was 32 µg/mL (≈ 52.5 µM), the MIC [25] was greater than 128 µg/mL and the MIC [26] was 0.5 µg/mL (≈ 0.82 µM). For the same compound, the MIC [27] was 64 µg/mL (≈ 105 µM), the MIC [28] was 0.25 µg/mL (≈ 0.41 µM) and the MIC [29] was 0.25 µg/mL (≈ 0.41 µM). For the same compound, the MIC [30] was 32 µg/mL (≈ 52.5 µM) and the MIC [31] was 32 µg/mL (≈ 52.5 µM).
